Reference: ChEMBL document CHEMBL2062435, “Synthesis and in vitro antibacterial activity of gemifloxacin derivatives containing a substituted benzyloxime moiety” (2012)

System: Klebsiella pneumoniae
Test: Antimicrobial activity against Klebsiella pneumoniae 10-2 after 18-24 hrs by two-fold serial dilution method
Type: functional
Method in brief: (§1)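 Agar-medium twofold serial dilution against Gram-positive and Gram-negative strains; MIC taken as the lowest compound concentration giving complete inhibition of bacterial growth after incubation at 35 °C for 18-24 h.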

Row | SMILES | MIC [µg/mL]
1 | COc1cccc(CO/N=C2\CN(c3nc4c(cc3F)c(=O)c(C(=O)O)cn4C3CC3)CC2CN)c1OC.CS(=O)(=O)O (racemic) | 128

System: Enterococcus faecalis
Test: Antimicrobial activity against Enterococcus faecalis 10-6 after 18-24 hrs by two-fold serial dilution method
Type: functional
Method in brief: as §1

Row | SMILES | MIC [µg/mL]
2 | COc1cccc(CO/N=C2\CN(c3nc4c(cc3F)c(=O)c(C(=O)O)cn4C3CC3)CC2CN)c1OC.CS(=O)(=O)O (racemic) | 4

System: Klebsiella pneumoniae
Test: Antimicrobial activity against Klebsiella pneumoniae 10-3 after 18-24 hrs by two-fold serial dilution method
Type: functional
Method in brief: as §1

Row | SMILES | MIC [µg/mL]
3 | COc1cccc(CO/N=C2\CN(c3nc4c(cc3F)c(=O)c(C(=O)O)cn4C3CC3)CC2CN)c1OC.CS(=O)(=O)O (racemic) | 2

System: Pseudomonas aeruginosa
Test: Antimicrobial activity against extended spectrum beta-lactamases-producing Pseudomonas aeruginosa 10-15 after 18-24 hrs by two-fold serial dilution method
Type: functional
Method in brief: as §1

Row | SMILES | MIC [µg/mL]
4 | COc1cccc(CO/N=C2\CN(c3nc4c(cc3F)c(=O)c(C(=O)O)cn4C3CC3)CC2CN)c1OC.CS(=O)(=O)O (racemic) | 8

System: Staphylococcus aureus
Test: Antimicrobial activity against extended spectrum beta-lactamases-producing methicillin-resistant Staphylococcus aureus 10-15 after 18-24 hrs by two-fold serial dilution method
Type: functional
Method in brief: (§2)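 Agar twofold serial dilution MIC against clinical isolates. MIC was taken as the lowest concentration giving complete inhibition of bacterial growth after incubation at 35 °C for 18-24 h.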

Row | SMILES | MIC [µg/mL]
5 | COc1cccc(CO/N=C2\CN(c3nc4c(cc3F)c(=O)c(C(=O)O)cn4C3CC3)CC2CN)c1OC.CS(=O)(=O)O (racemic) | 4

System: Staphylococcus epidermidis
Test: Antimicrobial activity against extended spectrum beta-lactamases-producing methicillin-resistant Staphylococcus epidermidis 10-13 after 18-24 hrs by two-fold serial dilution method
Type: functional
Method in brief: as §2

Row | SMILES | MIC [µg/mL]
6 | COc1cccc(CO/N=C2\CN(c3nc4c(cc3F)c(=O)c(C(=O)O)cn4C3CC3)CC2CN)c1OC.CS(=O)(=O)O (racemic) | 0.25

System: Enterococcus faecalis
Test: Antimicrobial activity against Enterococcus faecalis 10-7 after 18-24 hrs by two-fold serial dilution method
Type: functional
Method in brief: as §1

Row | SMILES | MIC [µg/mL]
7 | COc1cccc(CO/N=C2\CN(c3nc4c(cc3F)c(=O)c(C(=O)O)cn4C3CC3)CC2CN)c1OC.CS(=O)(=O)O (racemic) | 1

System: Pseudomonas aeruginosa
Test: Antimicrobial activity against extended spectrum beta-lactamases-producing Pseudomonas aeruginosa 10-5 after 18-24 hrs by two-fold serial dilution method
Type: functional
Method in brief: as §1

Row | SMILES | MIC [µg/mL]
8 | COc1cccc(CO/N=C2\CN(c3nc4c(cc3F)c(=O)c(C(=O)O)cn4C3CC3)CC2CN)c1OC.CS(=O)(=O)O (racemic) | 4

System: Staphylococcus epidermidis
Test: Antimicrobial activity against extended spectrum beta-lactamases-producing methicillin-sensitive Staphylococcus epidermidis 10-13 after 18-24 hrs by two-fold serial dilution method
Type: functional
Method in brief: as §1

Row | SMILES | MIC [µg/mL]
9 | COc1cccc(CO/N=C2\CN(c3nc4c(cc3F)c(=O)c(C(=O)O)cn4C3CC3)CC2CN)c1OC.CS(=O)(=O)O (racemic) | 0.06

System: Staphylococcus aureus
Test: Antimicrobial activity against extended spectrum beta-lactamases-producing methicillin-sensitive Staphylococcus aureus 10-13 after 18-24 hrs by two-fold serial dilution method
Type: functional
Method in brief: as §1

Row | SMILES | MIC [µg/mL]
10 | COc1cccc(CO/N=C2\CN(c3nc4c(cc3F)c(=O)c(C(=O)O)cn4C3CC3)CC2CN)c1OC.CS(=O)(=O)O (racemic) | 0.03

System: Staphylococcus epidermidis
Test: Antimicrobial activity against extended spectrum beta-lactamases-producing methicillin-sensitive Staphylococcus epidermidis 10-15 after 18-24 hrs by two-fold serial dilution method
Type: functional
Method in brief: as §1

Row | SMILES | MIC [µg/mL]
11 | COc1cccc(CO/N=C2\CN(c3nc4c(cc3F)c(=O)c(C(=O)O)cn4C3CC3)CC2CN)c1OC.CS(=O)(=O)O (racemic) | 4

System: Klebsiella pneumoniae
Test: Antimicrobial activity against extended spectrum beta-lactamases-producing Klebsiella pneumoniae 10-2 after 18-24 hrs by two-fold serial dilution method
Type: functional
Method in brief: as §1

Row | SMILES | MIC [µg/mL]
12 | COc1cccc(CO/N=C2\CN(c3nc4c(cc3F)c(=O)c(C(=O)O)cn4C3CC3)CC2CN)c1OC.CS(=O)(=O)O (racemic) | > 128

System: Klebsiella pneumoniae
Test: Antimicrobial activity against Klebsiella pneumoniae 10-4 after 18-24 hrs by two-fold serial dilution method
Type: functional
Method in brief: as §1

Row | SMILES | MIC [µg/mL]
13 | COc1cccc(CO/N=C2\CN(c3nc4c(cc3F)c(=O)c(C(=O)O)cn4C3CC3)CC2CN)c1OC.CS(=O)(=O)O (racemic) | > 128

System: Pseudomonas aeruginosa
Test: Antimicrobial activity against Pseudomonas aeruginosa 10-12 after 18-24 hrs by two-fold serial dilution method
Type: functional
Method in brief: as §1

Row | SMILES | MIC [µg/mL]
14 | COc1cccc(CO/N=C2\CN(c3nc4c(cc3F)c(=O)c(C(=O)O)cn4C3CC3)CC2CN)c1OC.CS(=O)(=O)O (racemic) | 8

System: Escherichia coli
Test: Antimicrobial activity against Escherichia coli 10-3 after 18-24 hrs by two-fold serial dilution method
Type: functional
Method in brief: as §1

Row | SMILES | MIC [µg/mL]
15 | COc1cccc(CO/N=C2\CN(c3nc4c(cc3F)c(=O)c(C(=O)O)cn4C3CC3)CC2CN)c1OC.CS(=O)(=O)O (racemic) | 16

System: Klebsiella pneumoniae
Test: Antimicrobial activity against extended spectrum beta-lactamases-producing Klebsiella pneumoniae 10-1 after 18-24 hrs by two-fold serial dilution method
Type: functional
Method in brief: as §1

Row | SMILES | MIC [µg/mL]
16 | COc1cccc(CO/N=C2\CN(c3nc4c(cc3F)c(=O)c(C(=O)O)cn4C3CC3)CC2CN)c1OC.CS(=O)(=O)O (racemic) | > 128

System: Streptococcus pneumoniae
Test: Antimicrobial activity against extended spectrum beta-lactamases-producing Streptococcus pneumoniae 10-4 after 18-24 hrs by two-fold serial dilution method
Type: functional
Method in brief: as §1

Row | SMILES | MIC [µg/mL]
17 | COc1cccc(CO/N=C2\CN(c3nc4c(cc3F)c(=O)c(C(=O)O)cn4C3CC3)CC2CN)c1OC.CS(=O)(=O)O (racemic) | 0.06

System: Escherichia coli
Test: Antimicrobial activity against Escherichia coli 10-1 after 18-24 hrs by two-fold serial dilution method
Type: functional
Method in brief: as §1

Row | SMILES | MIC [µg/mL]
18 | COc1cccc(CO/N=C2\CN(c3nc4c(cc3F)c(=O)c(C(=O)O)cn4C3CC3)CC2CN)c1OC.CS(=O)(=O)O (racemic) | > 128

System: Staphylococcus aureus
Test: Antimicrobial activity against Staphylococcus aureus ATCC […] after 18-24 hrs by two-fold serial dilution method
Type: functional
Method in brief: as §1

Row | SMILES | MIC [µg/mL]
19 | COc1cccc(CO/N=C2\CN(c3nc4c(cc3F)c(=O)c(C(=O)O)cn4C3CC3)CC2CN)c1OC.CS(=O)(=O)O (racemic) | 0.015
